Experimental data published in ChEMBL document CHEMBL5390295, “Isolinderalactone Ameliorates the Pathology of Alzheimer's Disease by Inhibiting the JNK Signaling Pathway” (2023).
Active and inactive are the calls of the source. The rule behind the calls is not given here.

Key:
Mus musculus [1] = assay: Anti-alzheimer activity against APP/PS1 dE9 double transgenic mouse model assessed as decrease in escape latency at 5 mg/kg, ip administered once daily for 30 consecutive day measured on day 5 by morris water maze test; type: functional, organism-based; conditions: time 30.0 day
In short: (§1)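 Female APP/PS1 mice, 10 months old, about 30 g, 10 per group. Dosing was intraperitoneal in 1× PBS, once daily for one month (1 or 10 mg/kg test; 5 mg/kg donepezil). WT and untreated APP/PS1 controls got PBS. Morris water maze: training days 1–4, averaged escape latency. Day-5 probe trial ran 60 s with the platform removed, recording platform crossings and time per quadrant. Mean ± SEM.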

Mus musculus [2] = assay: Anti-alzheimer activity against APP/PS1 dE9 double transgenic mouse model assessed as increase in platform crossings at 5 mg/kg, ip administered once daily for 30 consecutive days […] by morris water maze test; type: functional, organism-based; conditions: time 30.0 day; in short: as §1
Mus musculus [3] = assay: Anti-alzheimer activity against APP/PS1 dE9 double transgenic mouse model assessed as increase in time spent in the target quadrant at 5 mg/kg, ip administered once daily for 30 consecutive days measured on day 5 by morris water maze test; type: functional, organism-based; conditions: time 30.0 day; in short: as §1
Mus musculus [4] = assay: Anti-alzheimer activity in hippocampus of APP/PS1 dE9 double transgenic mouse model assessed as reduction in glial cell aggregation at 5 mg/kg, ip administered once daily for 30 consecutive days by immunofluorescence staining; type: functional, organism-based; conditions: time 30.0 day
In short: (§2)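 Brains from dosed female APP/PS1 mice (10 months) were fixed in 4% paraformaldehyde at 4 °C for 24–48 h, taken through a sucrose gradient and OCT, and cut into 15 μm sections. Sections were permeabilized with 0.3% Triton X-100, blocked in 10% BSA for 1 h, and incubated with primary antibody overnight at 4 °C (1:200). Secondary was 1:500 for 1 h at 25 °C, with DAPI counterstain and confocal imaging, in triplicate.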

Mus musculus [5] = assay: Anti-alzheimer activity in hippocampus of APP/PS1 dE9 double transgenic mouse model assessed as reduction in amyloid beta plaque deposition at 5 mg/kg, ip administered once daily for 30 consecutive days by immunofluorescence staining; type: functional, organism-based; conditions: time 30.0 day; in short: as §2
Mus musculus [6] = assay: Anti-alzheimer activity in hippocampus of APP/PS1 dE9 double transgenic mouse model assessed as increase in SOD content at 5 mg/kg, ip administered once daily for 30 consecutive days by immunofluorescence analysis; type: functional, organism-based; conditions: time 30.0 day
Mus musculus [7] = assay: Anti-alzheimer activity in hippocampus of APP/PS1 dE9 double transgenic mouse model assessed as decrease in MDA level at 5 mg/kg, ip administered once daily for 30 consecutive days […]; type: functional, organism-based; conditions: time 30.0 day
In short: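 Hippocampal tissue from dosed APP/PS1 mice was lysed in RIPA. SOD activity was read by WST-8/xanthine oxidase formazan kit assay and MDA by lipid peroxidation kit, with absorbance on a microplate reader.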

Mus musculus [8] = assay: Neuroprotective activity in APP/PS1 dE9 double transgenic mouse model assessed as improvement in spatial memory at 5 mg/kg, ip administered once daily for 30 consecutive days […] by morris water maze test; type: functional, organism-based; conditions: time 30.0 day; in short: as §1
PC-12 [9] = assay: Neuroprotective activity against Abeta1-42 induced rat PC12 cells assessed as effect on Bcl2/Bax ratio level at 1.25 uM preincubated for 0.5 hrs followed by Abeta1-42 induction and measured after 24 hrs by Western blot analysis; type: functional, cell-based; conditions: time 24.5 hrs
In short: (§3)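 Aβ1–42 challenge in PC12 cells was 10 μM for 24 h after 3 h pretreatment at 10 μM. SP600125 (1.25 μM) was added 0.5 h before pretreatment where used. Cells were lysed in RIPA and protein measured by BCA. Blotting used PVDF transfer, 5% BSA/TBST block for 2 h, primaries 1:1000 overnight at 4 °C, and HRP secondary for 2 h. Bcl-2/Bax ratio and band intensities were quantified.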

PC-12 [10] = assay: Neuroprotective activity against Abeta1-42 induced rat PC12 cells assessed as effect on cleaved caspase-3 protein level at 1.25 uM preincubated for 0.5 hrs followed by Abeta1-42 induction and measured after 24 hrs by Western blot analysis; type: functional, cell-based; conditions: time 24.5 hrs; in short: as §3

SMILES	Activity (Mus musculus [1])	Activity (Mus musculus [2])	Activity (Mus musculus [3])	Activity (Mus musculus [4])	Activity (Mus musculus [5])	Activity (Mus musculus [6])	Activity (Mus musculus [7])	Activity (Mus musculus [8])	Activity (PC-12 [9])	Activity (PC-12 [10])
COc1cc2c(cc1OC)C(=O)C(CC1CCN(Cc3ccccc3)CC1)C2 (stereo not given)	Active	Active	Active	Active	Active	Active	Active	Active		
O=C1c2ccccc2-c2n[nH]c3cccc1c23									inactive	inactive
